Test results published in publication PMC11253873 (RSC Medicinal Chemistry, 2024).
Values after ≈ are worked out from the molar mass of the structure shown. Values joined by “and” are separate entries in the source; they are usually repeats but may differ in a detail not shown here. Equal entries are not always repeated. Where two headings read alike, the source gives them in different places.

Legend:
Mtb H37Rv [1] = experiment: microbe, parasite or virus in culture; assay type: cell-based, Mycobacterium tuberculosis; conditions: for MIC: Mycobacterium tuberculosis, H37RV, 336 h, read-out: Mtb MIC; for Mtb MIC: value in parentheses, Mtb H37Rv, 2 weeks
Pf3D7 parasites [2] = experiment: P. falciparum growth inhibition assay; assay type: cell-based, Plasmodium falciparum; conditions: read-out: Pf IC50, 3 days, PicoGreen DNA content
Procedure, shortened: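 Asynchronous cultures of wild-type 3D7 and fosmidomycin-resistant had1 strain E1-C12 are kept at 2% hematocrit in supplemented RPMI-1640 with 0.5% Albumax, under 5% O2/5% CO2/90% N2 at 37 °C. Parasites are diluted to 0.5% parasitemia and exposed to 1.2 nM–492.4 μM test compound from the start. After 3 days, DNA is read with PicoGreen (ex 485/em 528 nm). IC50 comes from a 4-parameter nonlinear fit. Technical duplicates, biological triplicate.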

PfDXR = target: T1, PfDXR (Plasmodium falciparum, UniProt Q8IKG4); experiment: DXR enzyme inhibition assay; assay type: biochemical; conditions: values in parentheses; compound at 100 μM
T1 sequence (Q8IKG4 73-488): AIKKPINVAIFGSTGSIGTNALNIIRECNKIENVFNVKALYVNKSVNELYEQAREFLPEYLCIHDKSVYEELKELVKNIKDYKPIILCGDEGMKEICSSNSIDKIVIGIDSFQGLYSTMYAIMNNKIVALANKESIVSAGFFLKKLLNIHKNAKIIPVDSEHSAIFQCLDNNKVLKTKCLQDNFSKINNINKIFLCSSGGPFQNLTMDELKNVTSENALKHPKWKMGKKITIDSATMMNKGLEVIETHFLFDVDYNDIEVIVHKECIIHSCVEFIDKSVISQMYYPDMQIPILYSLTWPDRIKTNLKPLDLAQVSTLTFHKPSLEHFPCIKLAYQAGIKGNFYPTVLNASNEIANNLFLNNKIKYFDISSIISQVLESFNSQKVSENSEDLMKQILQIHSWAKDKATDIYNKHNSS

MtbDXR = target: T2, MtbDXR (Mycobacterium tuberculosis, UniProt P9WNS1); experiment: DXR enzyme inhibition assay; assay type: biochemical; conditions: values in parentheses; compound at 100 μM
T2 sequence (P9WNS1 1-413): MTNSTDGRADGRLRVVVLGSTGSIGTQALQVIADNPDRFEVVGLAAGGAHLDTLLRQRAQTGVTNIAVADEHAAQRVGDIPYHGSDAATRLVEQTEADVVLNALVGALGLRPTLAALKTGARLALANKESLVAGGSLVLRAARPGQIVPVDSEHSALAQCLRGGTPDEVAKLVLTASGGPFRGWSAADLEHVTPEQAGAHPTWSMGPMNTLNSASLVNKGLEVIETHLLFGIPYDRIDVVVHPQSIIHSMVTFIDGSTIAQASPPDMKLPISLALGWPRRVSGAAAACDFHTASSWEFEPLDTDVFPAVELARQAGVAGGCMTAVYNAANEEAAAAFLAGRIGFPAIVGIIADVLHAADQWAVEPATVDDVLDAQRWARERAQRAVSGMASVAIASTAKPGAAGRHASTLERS

Mtb H37Rv [3] = conditions: cited from earlier work
Pf3D7 parasites [4] = conditions: read-out: Pf IC50; P. falciparum parasites; cited from earlier work

Molecule CC(=O)N(CCC(c1ccc(Cl)c(Cl)c1)P(=O)(OCOC(=O)C(C)(C)C)OCOC(=O)C(C)(C)C)OC(C)c1ccc(C)cc1 (stereo not drawn) [Compound 7k, ({[1-(3,4-Dichlorophenyl)-3-{N-[1-(4-methylphenyl)ethoxy]acetamido}propyl]({[(2,2-dimethylpropanoyl)oxy]methoxy})phosphoryl}oxy)methyl 2,2-dimethylpropanoate] has an MIC (Mtb H37Rv [1]) of 12.5 µg/mL (≈ 18.2 µM).

Work on CC(=O)N(O)CCC(c1ccc(Cl)c(Cl)c1)P(=O)(OCOC(=O)C(C)(C)C)OCOC(=O)C(C)(C)C (stereo not drawn) [Compound 7a, ({[1-(3,4-Dichlorophenyl)-3-(N-hydroxyacetamido)propyl]({[(2,2-dimethylpropanoyl)oxy]methoxy})phosphoryl}oxy)methyl 2,2-dimethylpropanoate] yielded an MIC (Mtb H37Rv [1]) of 4.6 µg/mL (≈ 8.06 µM).

In the case of “Diammonium {3-[N-({[1,1′-biphenyl]-4-yl}methoxy)acetamido]-1-(3,4-dichlorophenyl) propyl} phosphonate [Compound 6d]”, the IC50 (Pf3D7 parasites [2]) is reported as 86.4 ± 10.1 µM, the “Pf DXR percent remaining enzyme activity at 100 μM” value (PfDXR) is reported as “(26.97) percent” and the “Mtb DXR percent remaining enzyme activity at 100 μM” value (MtbDXR) is reported as “(93.90) percent”. The “Mtb MIC” value (Mtb H37Rv [1]) was 23.1 µM.

For CC(=O)N(CCC(c1ccc(Cl)c(Cl)c1)P(=O)(OCOC(=O)C(C)(C)C)OCOC(=O)C(C)(C)C)OCc1ccc(C(C)C)cc1 (stereo not drawn) [Compound 7f, ({[1-(3,4-Dichlorophenyl)-3-(N-{[4-(propan-2-yl)phenyl]methoxy}acetamido)propyl]({[(2,2-dimethylpropanoyl)oxy]methoxy})phosphoryl}oxy) methyl 2,2-dimethylpropanoate], the MIC (Mtb H37Rv [1]) was 12.5 µg/mL (≈ 17.8 µM).

For “Diammonium [1-(3,4-dichlorophenyl)-3-[N-(4-phenylbutoxy)acetamido]propyl] phosphonate [Compound 6g]”, the IC50 (Pf3D7 parasites [2]) was 63.3 ± 16.7 µM, the “Pf DXR percent remaining enzyme activity at 100 μM” value (PfDXR) was “(25.64) percent” and the “Mtb DXR percent remaining enzyme activity at 100 μM” value (MtbDXR) was “(99.10) percent”. For the same molecule, the “Mtb MIC” value (Mtb H37Rv [1]) was 3.1 µM.

Work on CC(=O)N(CCC(c1ccc(Cl)c(Cl)c1)P(=O)(OCOC(=O)C(C)(C)C)OCOC(=O)C(C)(C)C)OCc1ccc(Br)cc1 (stereo not drawn) [Compound 7h, {[(3-{N-[(4-Bromophenyl)methoxy]acetamido}-1-(3,4-dichlorophenyl)propyl)({[(2,2-dimethylpropanoyl)oxy]methoxy})phosphoryl]oxy}methyl 2,2-dimethylpropanoate] yielded an MIC (Mtb H37Rv [1]) of 6.25 µg/mL (≈ 8.45 µM).

With CC(=O)N(CCC(c1ccc(Cl)c(Cl)c1)P(=O)(O)O)OCc1ccc(-c2ccc(C(C)C)cc2)cc1.N.N (stereo not drawn) [Compound 6i] the MIC (Mtb H37Rv [1]) was 25 µg/mL.

Work on CC(=O)N(CCC(c1ccc(Cl)c(Cl)c1)P(=O)(OCOC(=O)C(C)(C)C)OCOC(=O)C(C)(C)C)OC(C)c1ccc(F)cc1 (stereo not drawn) [Compound 7n, ({[1-(3,4-Dichlorophenyl)-3-{N-[1-(4-fluorophenyl)ethoxy]acetamido}propyl]({[(2,2-dimethylpropanoyl)oxy]methoxy})phosphoryl}oxy)methyl 2,2-dimethylpropanoate] yielded an MIC (Mtb H37Rv [1]) of 4.6 µg/mL (≈ 6.64 µM).

For CC(=O)N(CCC(c1ccc(Cl)c(Cl)c1)P(=O)(OCOC(=O)C(C)(C)C)OCOC(=O)C(C)(C)C)OCc1ccc2ccccc2c1 (stereo not drawn) [Compound 7c, ({[1-(3,4-Dichlorophenyl)-3-{N-[(naphthalen-2-yl)methoxy]acetamido}propyl]({[(2,2-dimethylpropanoyl)oxy]methoxy})phosphoryl}oxy)methyl-2,2-dimethylpropanoate], the MIC (Mtb H37Rv [1]) was 6.25 µg/mL (≈ 8.8 µM).

With “Diammonium [3-{acetyl[1-(4-trifluoromethylphenyl)ethoxy]amino}-1-(3,4-dichlorophenyl)propyl] phosphonate [Compound 6m]” the IC50 (Pf3D7 parasites [2]) was 79.2 ± 12.1 µM, the “Pf DXR percent remaining enzyme activity at 100 μM” value (PfDXR) was “(74.69) percent” and the “Mtb DXR percent remaining enzyme activity at 100 μM” value (MtbDXR) was “(59.60) percent”. For the same molecule, the “Mtb MIC” value (Mtb H37Rv [1]) was greater than 91 µM.

In the case of CC(=O)N(O)CCCP(=O)(O)O [2(FR), FR900098], the “Mtb MIC” value (Mtb H37Rv [3]) is listed as >500 μg mL^−1 and >500 (ref. [34]) μg mL^−1 and the IC50 (Pf3D7 parasites [4]) is listed as 0.511 µM.

In the case of CC(=O)N(CCC(c1ccc(Cl)c(Cl)c1)P(=O)(OCOC(=O)C(C)(C)C)OCOC(=O)C(C)(C)C)OC(C)c1ccc(Cl)cc1 (stereo not drawn) [Compound 7j, ({[1-(3,4-Dichlorophenyl)-3-{N-[1-(4-chlorophenyl)ethoxy]acetamido}propyl]({[(2,2-dimethylpropanoyl)oxy]methoxy})phosphoryl}oxy)methyl 2,2-dimethylpropanoate], the MIC (Mtb H37Rv [1]) is reported as 9.4 µg/mL (≈ 13.3 µM).

Work on CC(=O)N(CCC(c1ccc(Cl)c(Cl)c1)P(=O)(OCOC(=O)C(C)(C)C)OCOC(=O)C(C)(C)C)OC(C)c1ccc(C(F)(F)F)cc1 (stereo not drawn) [Compound 7m, ({[1-(3,4-Dichlorophenyl)-3-{N-[1-(4-trifluoromethylphenyl)ethoxy]acetamido}propyl]({[(2,2-dimethylpropanoyl)oxy]methoxy})phosphoryl}oxy)methyl 2,2-dimethylpropanoate] yielded an MIC (Mtb H37Rv [1]) greater than 100 µg/mL.

For CC(=O)N(CCC(c1ccc(Cl)c(Cl)c1)P(=O)(OCOC(=O)C(C)(C)C)OCOC(=O)C(C)(C)C)OCCCCc1ccccc1 (stereo not drawn) [Compound 7g, ({[1-(3,4-Dichlorophenyl)-3-[N-(4-phenylbutoxy)acetamido]propyl]({[(2,2-dimethylpropanoyl)oxy]methoxy})phosphoryl}oxy) methyl 2,2-dimethylpropanoate], the MIC (Mtb H37Rv [1]) was 12.5 µg/mL (≈ 17.8 µM).

With “Diammonium (3-{N-[(4-bromophenyl) methoxy] acetamido}-1-(3,4-dichlorophenyl) propyl) phosphonate [Compound 6h]” the IC50 (Pf3D7 parasites [2]) was 67.8 ± 3.57 µM, the “Pf DXR percent remaining enzyme activity at 100 μM” value (PfDXR) was “(53.07) percent” and the “Mtb DXR percent remaining enzyme activity at 100 μM” value (MtbDXR) was “(72.30) percent”. The “Mtb MIC” value (Mtb H37Rv [1]) was greater than 92 µM.

For “[({3-[N-({[1,1′-Biphenyl]-4-yl}methoxy)acetamido]-1-(3,4-dichlorophenyl)propyl}({[(2,2-dimethylpropanoyl)oxy] methoxy}) phosphoryl)oxy] methyl-2,2-dimethylpropanoate [Compound 7d]”, the IC50 (Pf3D7 parasites [2]) was 8.78 ± 0.92 µM and the “Mtb MIC” value (Mtb H37Rv [1]) was 17.0 µM.

For CC(=O)N(CCC(c1ccc(Cl)c(Cl)c1)P(=O)(OCOC(=O)C(C)(C)C)OCOC(=O)C(C)(C)C)OC(C)c1ccccc1 (stereo not drawn) [Compound 7e, ({[1-(3,4-Dichlorophenyl)-3-[N-(1-phenylethoxy)acetamido]propyl]({[(2,2-dimethylpropanoyl)oxy]methoxy})phosphoryl}oxy) methyl 2,2-dimethylpropanoate], the MIC (Mtb H37Rv [1]) was 9.4 µg/mL and 13.9 µM.

For “Diammonium {3-[N-(benzyloxy)acetamido]-1-(3,4-dichlorophenyl)propyl} phosphonate [Compound 6b]”, the IC50 (Pf3D7 parasites [2]) was 31.5 ± 7.85 µM, the “Pf DXR percent remaining enzyme activity at 100 μM” value (PfDXR) was “(26.66) percent” and the “Mtb DXR percent remaining enzyme activity at 100 μM” value (MtbDXR) was “(34.20) percent”. The “Mtb MIC” value (Mtb H37Rv [1]) was greater than 214 µM.

With CC(=O)N(CCC(c1ccc(Cl)c(Cl)c1)P(=O)(OCOC(=O)C(C)(C)C)OCOC(=O)C(C)(C)C)OCc1ccc(-c2ccc(C(C)C)cc2)cc1 (stereo not drawn) [Compound 7i, ({[1-(3,4-Dichlorophenyl)-3-(N-{[4′-(propan-2-yl)-[1,1′-biphenyl]-4-yl]methoxy}acetamido)propyl]({[(2,2-dimethylpropanoyl)oxy]methoxy})phosphoryl}oxy)methyl 2,2-dimethylpropanoate] the MIC (Mtb H37Rv [1]) was greater than 100 µg/mL.

For O=CN(O)CCCP(=O)(O)O [1(Fos), Fosmidomycin], the “Mtb MIC” value (Mtb H37Rv [3]) is given as >500 μg mL^−1 and >500 (ref. [34]) μg mL^−1.

Molecule CC(=O)N(CCC(c1ccc(Cl)c(Cl)c1)P(=O)(O)O)OCc1ccc2ccccc2c1.N.N (stereo not drawn) [Compound 6c] has an MIC (Mtb H37Rv [1]) of 12.5 µg/mL.

Work on CC(=O)N(CCC(c1ccc(Cl)c(Cl)c1)P(=O)(OCOC(=O)C(C)(C)C)OCOC(=O)C(C)(C)C)OCc1ccccc1 (stereo not drawn) [Compound 7b, [({3-[N-(Benzyloxy)acetamido]-1-(3,4-dichlorophenyl)propyl}({[(2,2-dimethylpropanoyl)oxy]methoxy})phosphoryl)oxy]methyl 2,2-dimethylpropanoate] yielded an MIC (Mtb H37Rv [1]) of 6.25 µg/mL (≈ 9.46 µM).
